In the library only some 2.5% were active in any assay of this set; here they are far more common.
TRPC4 agonist – activators of mouse TRPC4 channel, primary screen, Fluo4 calcium, HEK293 TRPC4beta/mu-opioid cells. Short transient receptor potential channel 4 (Mus musculus), Q9QUQ5. Fluo4 calcium fluorescence; stronger effect = higher value. B-score at 10 µM. 310,000 tested, 0.49% active;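 active = B-score above 5 SD of library B-scores, and initial fluorescence ratio not above library mean plus 5 SD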;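 also: positive B-score marks a calcium rise read as TRPC4 activation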
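System – HEK293 cells stably co-expressing mouse TRPC4beta and mu-opioid receptor · Signal – Fluo4 calcium-sensitive dye fluorescence, kinetic, 1 Hz baseline · Benchmarks – buffer (low) and maximal DAMGO (high) · Read-out – B score of integrated fluorescence ratio per well · Incubation – dye loading 45 min room temperature, 110 s kinetic read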
TRPC6 inhibitor – mouse TRPC6 channel inhibitors, primary screen, cell-based, HEK293, membrane potential dye | ACh-evoked depolarization; stronger effect = lower value | B-score at 10 µM | 310,000 tested, 1.1% active | AID 2553, 2010;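 active = B-score under library mean minus 3 SD, initial fluorescence not abnormally high, positive integrated signal ratio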;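 also: B-score derived from integrated fluorescence ratio over the kinetic read; more negative B-score means stronger inhibition of depolarization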
Pemphigus Ab inh – inhibitors of pemphigus antibody binding to DSG3, primary screen, biochemical, bead-based, flow cytometry, scFv-GFP; Desmoglein-3 (Homo sapiens), P32926; DSG3-coupled beads, scFv-anti-DSG3-GFP binding; stronger effect = lower value; binding (percent of control), % at 10 µM; 310,000 tested, 0.48% active; AID 588358, 2011;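 active = binding more than 3 SD below its plate's average and above zero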;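 also: hits lower antibody fragment binding to DSG3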
Target sequence (P32926 whole entry, looked up, the tested form may be a part): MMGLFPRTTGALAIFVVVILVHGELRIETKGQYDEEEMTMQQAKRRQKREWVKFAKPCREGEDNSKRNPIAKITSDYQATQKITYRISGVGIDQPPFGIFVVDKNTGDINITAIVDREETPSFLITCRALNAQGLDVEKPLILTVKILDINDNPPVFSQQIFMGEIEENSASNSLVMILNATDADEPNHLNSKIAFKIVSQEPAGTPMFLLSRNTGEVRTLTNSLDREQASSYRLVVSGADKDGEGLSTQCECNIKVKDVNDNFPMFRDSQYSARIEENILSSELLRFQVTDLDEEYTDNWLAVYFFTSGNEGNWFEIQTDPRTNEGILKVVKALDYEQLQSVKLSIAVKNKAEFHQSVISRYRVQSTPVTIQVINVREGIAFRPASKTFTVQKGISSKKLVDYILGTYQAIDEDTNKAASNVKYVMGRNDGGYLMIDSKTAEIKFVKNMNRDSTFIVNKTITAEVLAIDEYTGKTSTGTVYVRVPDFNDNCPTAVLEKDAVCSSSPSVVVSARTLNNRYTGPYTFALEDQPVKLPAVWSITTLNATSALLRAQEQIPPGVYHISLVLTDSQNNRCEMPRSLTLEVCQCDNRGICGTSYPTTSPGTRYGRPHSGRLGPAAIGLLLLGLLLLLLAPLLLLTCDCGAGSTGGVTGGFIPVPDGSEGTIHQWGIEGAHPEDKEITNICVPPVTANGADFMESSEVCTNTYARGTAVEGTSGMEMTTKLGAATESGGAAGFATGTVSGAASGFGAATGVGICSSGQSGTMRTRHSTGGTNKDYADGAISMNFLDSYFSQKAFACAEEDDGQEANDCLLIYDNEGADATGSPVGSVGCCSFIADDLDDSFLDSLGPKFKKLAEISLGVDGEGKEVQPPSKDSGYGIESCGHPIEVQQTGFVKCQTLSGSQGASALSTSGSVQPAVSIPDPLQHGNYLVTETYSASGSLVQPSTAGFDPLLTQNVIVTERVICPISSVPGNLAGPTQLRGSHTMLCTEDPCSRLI
TRPC4 PAM – positive allosteric modulators of TRPC4, primary screen, cell-based, mouse TRPC4beta, HEK293 mu-opioid, Fluo-4 calcium | Short transient receptor potential channel 4 (Mus musculus), Q9QUQ5 | DAMGO EC20, Fluo-4 Ca2+ flux; stronger effect = higher value | B-score at 10 µM | 310,000 tested, 0.42% active | AID 2227, 2009;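 active = B-score of calcium response area above 5 SD of library B-scores, with initial fluorescence ratio within 5 SD of library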;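 also: B-score of integrated fluorescence ratio over time as area under calcium response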
TRPC4 inh – inhibitors of mouse TRPC4 channel, primary screen, Fluo4 calcium, HEK293 TRPC4beta/mu-opioid cells; DAMGO-evoked Fluo4 calcium flux; stronger effect = lower value; Short transient receptor potential channel 4 (Mus musculus), Q9QUQ5; 300,000 tested, 0.39% active; B-score at 10 µM;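 active = B-score over 3 SD under the library average, no early fluorescence shift, positive overall ratio signal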
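Assay system: HEK293 cells with stable TRPC4beta plus mu-opioid receptor expression; Probe or stimulus: DAMGO in two steps, submaximal then maximal; Dosing: single-point compound dosing; Measured by: Fluo4 calcium-dye fluorescence, kinetic read; Read-out basis: B score from integrated Fluo4 fluorescence ratio.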
TRPC6 activator – mouse TRPC6 channel activators, primary screen, cell-based, HEK293, membrane potential dye. Short transient receptor potential channel 6 (Mus musculus), Q61143. HEK293-TRPC6 membrane potential dye fluorescence; stronger effect = higher value. B-score at 10 µM. 310,000 tested, 0.13% active. AID 2550, 2010;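 active = B-score of the integrated fluorescence ratio above library mean plus 3 SD, and starting fluorescence ratio within library mean plus 5 SD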;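 also: higher score means more depolarization so channel activation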
TRPC4 spec 2 – second check of whether TRPC6 inhibitors also affect mouse TRPC4; shares compounds with TRPC6 inhibitor; HEK293 TRPC4/MOR, membrane potential dye fluorescence; channel activated by saturating DAMGO dose; inhibition, % at 10 µM; 920 tested, 42% active;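 active = compounds whose fluorescence signal differed from control wells by over 3 SD, either direction, in both duplicate plates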
TRPC4 spec – mouse TRPC4 modulation by TRPC6 hits, confirmation, selectivity assay for TRPC6 inhibitor project, cell-based, HEK293 TRPC4/mu-opioid, membrane potential dye; membrane potential fluorescence; AID 2777, 2010; activity change, negative = inhibition, % at 10 µM; shares compounds with TRPC6 inhibitor; 920 tested, 61% active;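 active = rise or fall in signal beyond 3 SD of buffer-only wells in both replicate plates, either sign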;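 also: integrated kinetic ratio of fluorescence range over baseline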
HEK293 MPD ctr 2-1 – nonspecific membrane potential effects, parental HEK293, confirmation, counter-screen for TRPC6 inhibitor project, cell-based, second counter screen | shares compounds with TRPC6 inhibitor | parental HEK293 membrane potential dye fluorescence; maximal acetylcholine challenge after compound addition | signal change vs control, % at 10 µM | 920 tested, 31% active | AID 2779, 2010;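 active = membrane potential signal moving either way by over 3 SD of the maximum-effect control, in both duplicate plates, meaning non-specific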
HEK293 MPD ctr-1 – membrane potential modulation in parental HEK293, confirmation, counter-screen for TRPC6 inhibitor project, cell-based; shares compounds with TRPC6 inhibitor; membrane potential signal change, % at 10 µM; parental HEK293 membrane potential dye fluorescence; 920 tested, 60% active;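 active = membrane potential signal shifting up or down by more than 3 SD of buffer-only wells, on both duplicate plates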
HEK293 MPD ctr-2 – parental HEK293 membrane potential modulation, confirmation, counter-screen for TRPC6 modulator project, cell-based; 2,400 tested, 51% active; membrane potential dye fluorescence; membrane potential signal change, % at 10 µM; shares compounds with TRPC6 inhibitor;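 active = membrane potential signal moves up or down beyond 5 SD from buffer-only wells, on both duplicate plates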
HEK293 MPD ctr 2-2 – second check of TRPC6 modulator effects in parental HEK293 cells. shares compounds with TRPC6 inhibitor. inhibition, % at 10 µM. membrane potential dye fluorescence; after compound, maximal acetylcholine stimulation. 2,400 tested, 14% active;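 active = membrane potential signal drops by more than 5 SD from the mean control signal, in both duplicate plates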;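 also: plate controls were acetylcholine ECmax control wells for no effect and buffer only wells for full effect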
TRPC4/MOR mod – TRPC4 modulation by TRPC6 hit compounds, confirmation, selectivity assay for TRPC6 modulator project, cell-based, HEK293 TRPC4/mu-opioid, membrane potential dye, mouse | shares compounds with TRPC6 inhibitor | membrane potential fluorescence | percent change from control (negative = decrease, positive = increase), % at 10 µM | 2,400 tested, 69% active | AID 488927, 2010;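 active = membrane potential signal moved up or down beyond 5 SD of buffer control wells, in both duplicate plates, actives on both sides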;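 also: plate controls were assay buffer wells for no effect and DAMGO maximal-effect wells for full effect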
TRPC4/MOR inh 2 – second check of whether TRPC6 modulators also affect mouse TRPC4; shares compounds with TRPC6 inhibitor; HEK293 TRPC4/mu-opioid, membrane potential dye fluorescence; stimulated with maximal-effect DAMGO; inhibition, % at 10 µM; 2,400 tested, 55% active;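 active = drop in membrane potential signal beyond 5 SD of the control wells in both duplicate plates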;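 also: TRPC4 counter screen for TRPC6 hits run under conditions tuned for TRPC6 not TRPC4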
TRPC6 inh conf – mouse TRPC6 channel inhibitors, confirmation, HEK293 cells, membrane potential dye, duplicate | 3,300 tested, 43% active | inhibition, % at 10 µM | shares compounds with TRPC6 inhibitor | ACh-evoked depolarization;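 active = fluorescence ratio falls more than 5 SD below the full-stimulation control mean, in both duplicate runs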;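 also: integrated fluorescence ratio of peak minus minimum over baseline after agonist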
TRPC6 act confirm – mouse TRPC6 channel activators, confirmation, HEK293 cells, membrane potential dye, duplicate; shares compounds with TRPC6 inhibitor; AID 488961, 2010; activation, % at 10 µM; HEK293-TRPC6 membrane potential dye fluorescence, FDSS; 2,800 tested, 11% active;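 active = ratio signal rise beyond 5 SD above unstimulated control wells' mean, seen in both duplicate runs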;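 also: plate controls were buffer EC0 wells for no effect and acetylcholine ECmax response for full effect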
* marks the source's active call; other numbers are inactive results.

`CCOC(=O)N1CCC(N2Cc3cccc(C(=O)NCc4ccc(OC)cc4)c3C2=O)CC1` gave TRPC4 agonist inactive, TRPC6 inhibitor -7.7*, TRPC4 PAM inactive, TRPC4 inh inactive, TRPC6 activator inactive, TRPC4 spec 2 inactive, TRPC4 spec inactive, HEK293 MPD ctr 2-1 inactive, HEK293 MPD ctr-1 inactive, TRPC6 inh conf inactive and TRPC6 act confirm inactive.
For CC1CCc2nc3sc4c(c3c(N)c2C1)CCCC4 (configuration not stated) the results were TRPC4 agonist inactive, TRPC6 inhibitor inactive, Pemphigus Ab inh 106, TRPC4 PAM inactive, TRPC4 inh inactive and TRPC6 activator inactive.
For CCN(CC(=O)Nc1ccc(NC(C)=O)cc1)C(=O)CCCc1nc2ccccc2s1 the results were Pemphigus Ab inh 108.
O=C(c1ccc(C(=O)N2CCCc3ccccc32)s1)N1CCCc2ccccc21 was read as TRPC4 agonist inactive, TRPC6 inhibitor -6.6*, Pemphigus Ab inh 96, TRPC4 PAM inactive, TRPC4 inh inactive, TRPC6 activator inactive, TRPC4 spec 2 inactive, TRPC4 spec 3.9%*, HEK293 MPD ctr 2-1 inactive, HEK293 MPD ctr-1 3.6%* and TRPC6 inh conf inactive.
Screening Cc1ccc(N2CC(C(=O)Nc3c(C)n(C)n(-c4ccccc4)c3=O)CC2=O)cc1 (configuration not stated) returned TRPC4 agonist inactive, TRPC6 inhibitor inactive, Pemphigus Ab inh 114, TRPC4 PAM inactive, TRPC4 inh inactive and TRPC6 activator inactive.
COc1ccc(-n2c(NCCN(C)C)nc3sc4c(c3c2=O)CCCCC4)cc1 was read as TRPC4 agonist inactive, TRPC6 inhibitor -7.5*, Pemphigus Ab inh 110, TRPC4 PAM inactive, TRPC4 inh inactive, TRPC6 activator inactive, TRPC4 spec 2 inactive, TRPC4 spec inactive, HEK293 MPD ctr 2-1 inactive, HEK293 MPD ctr-1 inactive, TRPC6 inh conf inactive and TRPC6 act confirm inactive.
Cc1nn(-c2ccccc2)c(N2CCCC2)c1/C=N/Nc1ccc(S(N)(=O)=O)cc1[N+](=O)[O-] was read as TRPC4 agonist inactive, TRPC6 inhibitor -5.5*, Pemphigus Ab inh 106, TRPC4 PAM inactive, TRPC4 inh inactive, TRPC6 activator inactive, HEK293 MPD ctr-2 inactive, HEK293 MPD ctr 2-2 inactive, TRPC4/MOR mod -10%*, TRPC4/MOR inh 2 54%*, TRPC6 inh conf inactive and TRPC6 act confirm inactive.
COc1ccc(CCNC(=O)c2cc3c(=O)n4ccccc4nc3n(CCCN3CCOCC3)c2=N)cc1 was read as TRPC4 agonist inactive, TRPC6 inhibitor -7.4*, Pemphigus Ab inh 100, TRPC4 PAM inactive, TRPC4 inh inactive, TRPC6 activator inactive, TRPC4 spec 2 inactive, TRPC4 spec inactive, HEK293 MPD ctr 2-1 -64%*, HEK293 MPD ctr-1 inactive, TRPC6 inh conf inactive and TRPC6 act confirm inactive.
For COc1ccc2nc(C)c3c(c2c1)OC(C)C3 (configuration not stated) the results were TRPC4 agonist inactive, TRPC6 inhibitor -7.5*, Pemphigus Ab inh 101, TRPC4 PAM inactive, TRPC4 inh inactive, TRPC6 activator inactive, TRPC4 spec 2 inactive, TRPC4 spec -17%*, HEK293 MPD ctr 2-1 18%*, HEK293 MPD ctr-1 -236%*, TRPC6 inh conf inactive and TRPC6 act confirm inactive.
`Cc1ccc(-c2nc3ncccn3c2Nc2ccccc2C)o1` gave TRPC4 agonist inactive, TRPC6 inhibitor -5.8*, Pemphigus Ab inh 107, TRPC4 PAM inactive, TRPC4 inh inactive, TRPC6 activator inactive, HEK293 MPD ctr-2 -115%*, HEK293 MPD ctr 2-2 inactive, TRPC4/MOR mod -18%*, TRPC4/MOR inh 2 68%*, TRPC6 inh conf inactive and TRPC6 act confirm inactive.

Compound activity from PubChem.
